Test results: ChEMBL document CHEMBL3739331, “Synthesis and Bioactivities of Kanamycin B-Derived Cationic Amphiphiles” (J Med Chem, 2015)
Values after ≈ are worked out from the molar mass of the structure shown. Active and inactive are the calls of the source. No cut-off for these calls is given here.

Legend:
[1] = test system: Aspergillus nidulans; assay: Antifungal activity against Aspergillus nidulans ATCC 38163 after 48 hrs by microbroth dilution method; type: functional; settings: ATCC 38163, 48 h
Outline: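 Filamentous fungus MIC by broth microdilution, run in duplicate. All compounds are read as MIC-0 (complete inhibition).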

[2] = test system: Candida albicans; assay: Antifungal activity against azole-resistant Candida albicans ATCC 64124 at sub-MIC measured over 24 hrs by time-kill assay; type: functional, organism-based
Outline: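 Time-kill assay on C. albicans ATCC 64124 cultures exposed to test compound at 1/2 MIC, MIC and higher concentrations. Amphotericin B at 1 μg/mL and a no-drug culture serve as controls. CFU are counted at intervals over 24 h.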

[3] = Hemolytic activity against mouse RBC at 100 to 500 ug/ml after 60 mins; type: ADME, cell-based; settings: erythrocyte, 1 h
[4] = test system: Candida albicans; assay: Antifungal activity against azole-resistant Candida albicans MYA-1003 after 48 hrs by microbroth dilution method; type: functional; settings: MYA-1003, 48 h
Outline: (§1)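 Yeast MIC by broth microdilution, run in duplicate. The aminoglycoside compounds are read as MIC-0 (complete inhibition). Azoles are read as MIC-2 (50% inhibition).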

[5] = test system: Candida albicans; assay: Antifungal activity against azole-resistant Candida albicans ATCC 64124 after 48 hrs by microbroth dilution method; type: functional; settings: ATCC 64124, 48 h; outline: as §1
[6] = test system: Candida albicans; assay: Antifungal activity against azole-resistant Candida albicans ATCC 90819 after 48 hrs by microbroth dilution method; type: functional; settings: ATCC 90819, 48 h; outline: as §1
[7] = test system: Candida albicans; assay: Antifungal activity against azole-resistant Candida albicans ATCC 10231 after 48 hrs by microbroth dilution method; type: functional; settings: ATCC 10231, 48 h; outline: as §1
[8] = test system: Candida albicans; assay: Antifungal activity against azole-susceptible Candida albicans ATCC MYA-2876 after 48 hrs by microbroth dilution method; type: functional; settings: ATCC MYA-2876, 48 h; outline: as §1
[9] = test system: Candida albicans; assay: Antifungal activity against azole-resistant Candida albicans MYA-1237 after 48 hrs by microbroth dilution method; type: functional; settings: MYA-1237, 48 h; outline: as §1
[10] = Activity of AAC(6')-1e/APH(2'')-1a (unknown origin) assessed as compound acetylation activity by Ellman's method
[11] = test system: Salmonella enterica; assay: Antibacterial activity against Salmonella enterica ATCC 14028 by microdilution method; type: functional
Outline: (§2)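 Broth microdilution MIC against the named bacterial strain, reported in μg/mL; each determination run at least in duplicate.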

[12] = test system: Enterobacter cloacae; assay: Antibacterial activity against Enterobacter cloacae ATCC 13047 by microdilution method; type: functional; outline: as §2
[13] = test system: Staphylococcus epidermidis; assay: Antibacterial activity against Staphylococcus epidermidis ATCC 12228 by microdilution method; type: functional; outline: as §2
[14] = Activity of AAC(3)-4 (unknown origin) assessed as compound acetylation activity by Ellman's method
[15] = Cytotoxicity against human BEAS2B cells after 24 hrs by resazurin assay; type: cell-based, BEAS-2B; settings: human, beas-2b
[16] = test system: Bacillus subtilis; assay: Antibacterial activity against Bacillus subtilis 168 by microdilution method; type: functional; settings: subsp. subtilis str. 168; outline: as §2
[17] = test system: Acinetobacter baumannii; assay: Antibacterial activity against Acinetobacter baumannii ATCC 19606 by microdilution method; type: functional; outline: as §2
[18] = test system: Mycobacterium tuberculosis; assay: Activity of Mycobacterium tuberculosis Eis assessed as compound acetylation activity by Ellman's method
[19] = test system: Escherichia coli; assay: Antibacterial activity against Escherichia coli MC1061 by microdilution method; type: functional
Outline: (§3)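 Broth microdilution MIC, in μg/mL, against a panel of Gram-positive and Gram-negative strains. Run at least in duplicate.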

[20] = test system: Staphylococcus aureus; assay: Antibacterial activity against Staphylococcus aureus ATCC 29213 by microdilution method; type: functional; outline: as §2
[21] = test system: Bacillus subtilis subsp. subtilis str. 168; assay: Activity of Bacillus subtilis 168 APH(2'')-1a assessed as compound phosphorylation activity by Ellman's method
[22] = test system: Serratia marcescens; assay: Activity of Serratia marcescens AAC(6')-2d assessed as compound acetylation activity by Ellman's method
[23] = test system: Mycolicibacterium smegmatis; assay: Antibacterial activity against Mycobacterium smegmatis MC2 155 by microdilution method; type: functional; settings: str. MC2 155; outline: as §3
[24] = test system: Mycobacterium tuberculosis; assay: Activity of Mycobacterium tuberculosis AAC(2')-1c assessed as compound acetylation activity by Ellman's method
[25] = test system: A549; assay: Cytotoxicity against human A549 cells after 24 hrs by resazurin assay; type: cell-based; settings: human, a549, 24 h
[26] = test system: Staphylococcus aureus; assay: Antibacterial activity against Staphylococcus aureus NRS385 (USA 300) by microdilution method; type: functional; outline: as §3
[27] = test system: Klebsiella pneumoniae; assay: Antibacterial activity against Klebsiella pneumoniae ATCC 27736 by microdilution method; type: functional; outline: as §2
[28] = test system: Candida albicans; assay: Antifungal activity against azole-susceptible Candida albicans ATCC MYA-2310 after 48 hrs by microbroth dilution method; type: functional; settings: ATCC MYA-2310, 48 h; outline: as §1
[29] = test system: Listeria monocytogenes; assay: Antibacterial activity against Listeria monocytogenes ATCC 19115 by microdilution method; type: functional; outline: as §2
[30] = test system: Pseudomonas aeruginosa; assay: Antibacterial activity against Pseudomonas aeruginosa ATCC 27853 by microdilution method; type: functional; outline: as §2
[31] = test system: Staphylococcus aureus; assay: Antibacterial activity against Staphylococcus aureus NRS383 (USA 200) by microdilution method; type: functional; outline: as §2
[32] = test system: Staphylococcus aureus; assay: Antibacterial activity against Staphylococcus aureus NRS22 (USA 600) by microdilution method; type: functional; outline: as §2
[33] = test system: Staphylococcus aureus; assay: Antibacterial activity against Staphylococcus aureus NRS382 (USA 100) by microdilution method; type: functional; outline: as §2
[34] = test system: Staphylococcus aureus; assay: Antibacterial activity against methicillin-resistant Staphylococcus aureus by microdilution method; type: functional; outline: as §3
[35] = test system: Enterococcus; assay: Antibacterial activity against vancomycin-resistant Enterococcus by microdilution method; type: functional; outline: as §3

Structure (SMILES) | MIC [1] [µg/mL] | Activity [3] | Activity [10] | MIC [11] [µg/mL] | MIC [4] [µg/mL] | MIC [12] [µg/mL] | MIC [13] [µg/mL] | Activity [14] | Activity [15] | MIC [16] [µg/mL] | MIC [17] [µg/mL] | MIC [5] [µg/mL] | Activity [18] | MIC [19] [µg/mL] | MIC [20] [µg/mL] | Activity [21] | Activity [22] | MIC [6] [µg/mL] | MIC [7] [µg/mL] | MIC [8] [µg/mL] | also measured
CCCCCCCCCCCCSC[C@H]1O[C@H](O[C@@H]2[C@@H](O)[C@H](O[C@H]3O[C@H](CN)[C@@H](O)C[C@H]3N)[C@@H](N)C[C@H]2N)[C@H](O)[C@@H](N)[C@@H]1O | 7.8 (≈ 12 µM) | – | – | – | – | – | – | – | – | – | – | – | – | – | – | – | – | – | – | – | –
C[C@@H]1[C@H](O)[C@@H](C)/C=C/C=C/C=C/C=C/C=C/C=C/C=C/[C@H](O[C@@H]2O[C@H](C)[C@@H](O)[C@H](N)[C@@H]2O)C[C@@H]2O[C@](O)(C[C@@H](O)C[C@@H](O)[C@H](O)CC[C@@H](O)C[C@@H](O)CC(=O)O[C@H]1C)C[C@H](O)[C@H]2C(=O)O [AMPHOTERICIN B] | – | Toxic | – | – | – | – | – | – | – | – | – | – | – | – | – | – | – | – | – | – | Activity [2]: Active
CCC(C)n1ncn(-c2ccc(N3CCN(c4ccc(OCC5COC(Cn6cncn6)(c6ccc(Cl)cc6Cl)O5)cc4)CC3)cc2)c1=O (stereo not drawn) [ITRACONAZOLE] | ≤ 1.95 | – | – | – | – | – | – | – | – | – | – | – | – | – | – | – | – | – | – | – | MIC50 [4]: 31.2 µg/mL (≈ 44.2 µM); MIC50 [5]: > 62.5 µg/mL; MIC50 [6]: 31.2 µg/mL (≈ 44.2 µM); MIC50 [7]: 0.5 µg/mL (≈ 0.709 µM); MIC50 [8]: 7.8 µg/mL (≈ 11.1 µM); MIC50 [9]: 31.2 µg/mL (≈ 44.2 µM)
CCCCCCCCCCSC[C@@H]1O[C@@H](O[C@@H]2[C@@H](O)[C@H](O[C@@H]3O[C@@H](CN)[C@H](O)[C@@H](O)[C@@H]3N)[C@@H](N)C[C@H]2N)[C@@H](O)[C@H](N)[C@H]1O (stereo in doubt) | ≤ 1.95 | Non-toxic | inactive | > 128 | 125 (≈ 195 µM) | > 128 | > 128 | inactive | Non-toxic | 128 (≈ 200 µM) | > 128 | 125 (≈ 195 µM) | inactive | > 128 | 16 (≈ 25 µM) | inactive | inactive | 125 (≈ 195 µM) | 125 (≈ 195 µM) | 125 (≈ 195 µM) | MIC [23]: 8 µg/mL (≈ 12.5 µM); Activity [24]: inactive; Activity [25]: Non-toxic; MIC [26]: 32 µg/mL (≈ 50 µM); MIC [27]: > 128 µg/mL; MIC [28]: 62.5 µg/mL (≈ 97.7 µM); MIC [29]: 2 µg/mL (≈ 3.13 µM); MIC [9]: 125 µg/mL (≈ 195 µM)
CCCCCCCCCCSC[C@H]1O[C@H](O[C@@H]2[C@@H](O)[C@H](O[C@H]3O[C@H](CN)[C@@H](O)C[C@H]3N)[C@@H](N)C[C@H]2N)[C@H](O)[C@@H](N)[C@@H]1O | 62.5 (≈ 100 µM) | – | – | – | – | – | – | – | – | – | – | – | – | – | – | – | – | – | – | – | –
CCCCCCCCSC[C@@H]1O[C@@H](O[C@@H]2[C@@H](O)[C@H](O[C@@H]3O[C@@H](CN)[C@H](O)[C@@H](O)[C@@H]3N)[C@@H](N)C[C@H]2N)[C@@H](O)[C@H](N)[C@H]1O (stereo in doubt) | 15.6 (≈ 25.5 µM) | Non-toxic | inactive | > 128 | > 125 | > 128 | > 128 | inactive | Non-toxic | > 128 | > 128 | > 125 | inactive | > 128 | 64 (≈ 105 µM) | inactive | inactive | > 125 | > 125 | > 125 | MIC [30]: 64 µg/mL (≈ 105 µM); MIC [31]: 64 µg/mL (≈ 105 µM); MIC [32]: 64 µg/mL (≈ 105 µM); MIC [33]: 128 µg/mL (≈ 209 µM); MIC [34]: 128 µg/mL (≈ 209 µM); MIC [23]: 64 µg/mL (≈ 105 µM); MIC [35]: 128 µg/mL (≈ 209 µM); Activity [24]: inactive; Activity [25]: Non-toxic; MIC [26]: 128 µg/mL (≈ 209 µM); MIC [27]: > 128 µg/mL; MIC [28]: > 125 µg/mL; MIC [29]: 8 µg/mL (≈ 13.1 µM); MIC [9]: > 125 µg/mL
